Hits are enriched below; roughly 1.9% of the tested compounds scored in any of these assays.
FID counter = fluorescent intercalator displacement, NS3 helicase counter-screen; DNA fluorescent intercalator displacement, fluorescence; inhibition, % at 7.9 µM; hit rate 0.17% among 290,000; AID 1845; in the data active = inhibition above about 37%;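 note: 0% = vehicle and 100% = reference compound; higher means more ethidium bromide displaced from hairpin DNA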
pCIP destab = lowers stability of the mouse p/CIP coactivator protein. Q05BA5. F442A p/CIP-EGFP cells, EGFP fluorescence, 16 h. decrease of EGFP signal, % at 10 µM. hit rate 0.01% among 290,000. AID 1984;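 active = EGFP signal decrease of at least 30% at 10 µM or well 3 SD below plate mean, unless failing retest; inactive = the rest, including hits failing retest or dose response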
GPR7 antagonist = human neuropeptides B/W receptor 1 antagonism | P48145 | GPR7-expressing cells, fluorescence antagonist assay | inhibition, % at 4.4 µM | hit rate 1.1% among 290,000; in the data active = inhibition above about 16%, passing the limit was not always enough;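 note: cells stimulated with the agonist NPW; 0% = agonist with vehicle and 100% = vehicle without agonist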
core dimer inh = HCV core protein dimerization inhibition; AID 1899; hit rate 0.33% among 300,000; TR-FRET GST/Flag-core106 dimerization, 1536-well; inhibition, % at 5 µM;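 active = inhibition above the mean of all tested compounds plus 3 SD, set per screening campaign, cut at about 45% in these data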
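Assay system – GST-tagged and Flag-tagged HCV core protein residues 1-106 · Quantity – core106 proteins, GST 13.5 nM and Flag 17 nM · Benchmarks – unlabelled core106 and no-GST-core106 wells · Read-out basis – percent inhibition of core106 dimerization signal · Detection – time-resolved FRET, ex 340 nm, em 617 and 671 nm · Schedule – 4 h at 22.5 °C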
HCV NS3 hel inh = inhibitors of Hepatitis C virus NS3 helicase; NS3 helicase DNA unwinding, Cy5 molecular beacon fluorescence; inhibition, % at 10.9 µM; hit rate 0.56% among 290,000;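 active = inhibition above the mean of all tested compounds plus 3 SD, set per campaign, cut at about 35% in these data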;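 note: 0% = DMSO wells and 100% = thioflavine S control wells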
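System: NS3 helicase fragment of HCV / Schedule: 1 h at 25 °C / Control set: DMSO alone as 0% and 110 µM thioflavine S as 100% / Reagent: Cy5/quencher beacon DNA duplex and ATP to start / Technique: Cy5 fluorescence / Replication: singlicate / Evaluation: % inhibition of end-to-start signal ratio versus controls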
Active calls of the source: *; . = no result shown.

SMILES	FID counter	pCIP destab	GPR7 antagonist	core dimer inh	HCV NS3 hel inh
COc1ccc(-c2cc(-c3ccccc3)c(C#N)c(S(C)=O)n2)cc1 (configuration not stated)	-30	1	70*	36	1
COc1ccc(C2c3[nH]c4ccccc4c3CCN2Cc2cccn2-c2ncccn2)cc1C (configuration not stated)	12	5	30*	7	-30
CCCOc1ccc2cc(C(=O)NCc3ccccc3)c(=O)oc2c1	-16	-25	-9	58*	-1
Cc1cc(NC(=O)Nc2ccc(Cl)c(Cl)c2)no1	.	.	.	-5	.
CSc1ncccc1C(=O)Nc1ccc(OC(F)(F)F)cc1	0	-1	8	-2	-12
Cc1[nH]c2c(C)cccc2c1CCNC(=O)c1ccc2c(c1[N+](=O)[O-])C(=O)c1ccccc1C2=O	7	-19	-3	60*	-4
CC(=O)Cc1nsc(NC(=O)c2ccc(COc3ccccc3Cl)o2)n1	-13	-4	-5	-1	-16
COc1ccccc1CNC(=O)N/C=C/c1ccc(Cl)cc1	2	0	-12	16	-6
Cc1ccc(CNc2nc(C)nc3sc4c(c23)CCC4)cc1	-20	1	20	4	10
CCOC(=O)c1cnc2c(Cl)cccc2c1NCCCN1CCOCC1	32	-7	-9	-2	25
CC(C)Nc1nc(NC(C)C)nc(Oc2ccc(=O)n(C)n2)n1	-2	-9	-14	-3	-9
CCn1c(SCC(=O)Nc2sc3c(c2C(N)=O)CCC(C)C3)nnc1-c1ccco1 (configuration not stated)	-30	7	-2	56*	32
CCC(c1nnnn1Cc1cccs1)N1CCN(C2CCCC2)CC1 (configuration not stated)	8	-4	20*	-1	-2
O=C(COC(=O)c1n[nH]c2ccccc12)Nc1ccc(S(=O)(=O)N2CCCC2)cc1	-9	-24	17*	15	-6
CCOc1ccc(C(C)=O)cc1CSC(=N)N	1	-9	-9	-1	-6
COc1ccc(N2Cc3cccc(C(=O)N4CCN(C(=O)c5ccco5)CC4)c3C2=O)cc1	-20	-3	-6	85*	6
CC[N+](CC)(CC)CCCCOc1ccc2c(c1)C(=O)c1cc(OCCCC[N+](CC)(CC)CC)ccc1-2	90*	-9	-14	-9	-16
COc1ccc(/C=C(\C#N)c2n[nH]c(Cn3cncn3)n2)cc1	-2	-9	20*	-5	7
CCCc1nnc(SCC(=O)Nc2cccc(C(F)(F)F)c2)o1	-11	0	6	-4	2
Cc1ccc(-c2nc3ccc([N+](=O)[O-])cc3[nH]2)cc1	9	3	54*	1	-1
N=C1/C(=C\c2ccc(-c3cc(Cl)cc(Cl)c3)o2)C(=O)N=C2SC=C(c3ccccc3)N12	4	-9	7	49*	27
C#CCOCCOCCOCCNc1nc(N2CCN(C(=O)[C@H]([C@@H](C)CC)n3cc([C@@H](N)Cc4ccc(O)cc4)nn3)CC2)nc(N2CCN(C(=O)[C@H](Cc3ccc(O)cc3)n3cc([C@@H](N)C(C)CC)nn3)CC2)n1 (some centres not stated)	45*	-7	-17	2	-69
C/C(=N\Nc1nc(-c2ccc(C)cc2C)cs1)c1cc2ccccc2oc1=O	-5	1	-2	51*	7
CC(C)(C)C(=O)NC(=S)NNC(=O)C(c1ccccc1)c1ccccc1	-22	-13	90*	2	0
CC(C)N(CCCNC(=O)Cn1c(=O)c2cccn2c2ccc(F)cc21)Cc1ccccc1	8	-28	-17	-2	-1
SMILES	FID counter	pCIP destab	GPR7 antagonist	core dimer inh	HCV NS3 hel inh
Cc1onc(-c2ccccc2)c1C(=O)Nc1ccc(S(=O)(=O)N2CCOCC2)cc1	-20	0	-4	1	-7
CC(NC(=O)CN(c1ccc(Cl)cc1)S(C)(=O)=O)c1ccccc1 (configuration not stated)	-11	-3	-4	1	-2
Cc1cc(C)cc(-n2ccnc2SCC(=O)O)c1	-7	8	30*	-1	0
Nc1ncnc2oc(-c3ccco3)c(-c3ccco3)c12	2	-16	-10	73*	22
Cc1ccc2c(c1)c1c(n2CC(O)CNC(C)(C)C)CCCC1 (configuration not stated)	25	-2	21*	.	-38
Cc1ccc(-n2cc(CN3CCC(CO)(Cc4cccc(C(F)(F)F)c4)CC3)cn2)cc1	34	-7	10	-14	-69
CN(C)CCCN(C(=O)CCc1ccccc1)c1nc2c(F)cccc2s1	35	-15	21*	-5	-81
